Compounds with a hit are over-represented: about 4.5% of the library has one in this group of screens.
PERK inh – block of dimerizer-induced PERK translation repression, primary screen, PERK inhibitor project, CHO PERK-DD cells, SEAP luminescence, HTS | CHO PERK-DD fusion, SEAP luminescence translation reporter | inhibition, % at 5.6 µM | 0.17% of 220,000 active;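 active = inhibition above the mean inhibition of all tested compounds plus 3 SD, set separately per screening campaign, cut at about 2.9% in these data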;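 note: PERK kinase domain activated by AP20187 dimerizer at 100 nM; 0% = DMSO with dimerizer and 100% = rapamycin at 8.4 µM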
Target sequence (Q9NZJ5 whole entry, looked up, the tested form may be a part): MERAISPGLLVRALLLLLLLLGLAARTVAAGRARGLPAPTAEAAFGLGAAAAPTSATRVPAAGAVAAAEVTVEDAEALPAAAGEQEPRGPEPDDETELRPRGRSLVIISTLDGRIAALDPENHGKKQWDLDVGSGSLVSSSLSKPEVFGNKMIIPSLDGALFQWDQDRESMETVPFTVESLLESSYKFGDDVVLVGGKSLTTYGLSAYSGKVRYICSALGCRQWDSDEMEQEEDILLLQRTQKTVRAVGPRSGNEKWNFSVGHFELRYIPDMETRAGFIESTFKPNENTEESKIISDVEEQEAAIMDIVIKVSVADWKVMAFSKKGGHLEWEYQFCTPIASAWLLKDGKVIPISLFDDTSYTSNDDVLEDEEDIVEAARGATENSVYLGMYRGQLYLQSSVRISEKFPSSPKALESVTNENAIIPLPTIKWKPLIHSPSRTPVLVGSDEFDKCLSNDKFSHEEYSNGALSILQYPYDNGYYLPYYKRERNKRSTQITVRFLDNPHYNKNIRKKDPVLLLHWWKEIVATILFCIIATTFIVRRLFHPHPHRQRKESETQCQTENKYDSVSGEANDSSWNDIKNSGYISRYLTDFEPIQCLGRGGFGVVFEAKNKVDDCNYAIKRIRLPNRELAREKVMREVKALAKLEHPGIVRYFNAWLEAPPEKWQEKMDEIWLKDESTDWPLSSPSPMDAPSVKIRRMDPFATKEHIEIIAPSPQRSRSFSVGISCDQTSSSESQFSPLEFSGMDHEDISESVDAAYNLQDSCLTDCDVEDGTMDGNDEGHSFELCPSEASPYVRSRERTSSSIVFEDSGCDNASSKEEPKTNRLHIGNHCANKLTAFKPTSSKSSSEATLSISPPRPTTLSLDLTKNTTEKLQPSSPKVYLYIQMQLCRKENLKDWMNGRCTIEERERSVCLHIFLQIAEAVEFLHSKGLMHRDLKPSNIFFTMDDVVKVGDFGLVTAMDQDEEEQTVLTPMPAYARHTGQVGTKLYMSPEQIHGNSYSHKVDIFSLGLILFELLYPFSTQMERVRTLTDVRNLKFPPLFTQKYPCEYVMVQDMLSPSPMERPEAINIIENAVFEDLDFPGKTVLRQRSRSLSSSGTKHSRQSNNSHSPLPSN
AHR act – AHR activators, primary screen, cell-based, luminescence, luciferase reporter, human. Aryl hydrocarbon receptor (Homo sapiens), P35869. AHR-responsive luciferase reporter cells. activation, % at 5 µM. 2.5% of 320,000 active; in the data active = activation above about 47%;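 note: 0% = vehicle wells and 100% = reference agonist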
APP 5'UTR act – activators of APP 5'UTR luciferase reporter, primary screen, SH-SY5Y cells. AID 1276, 2008. SH-SY5Y APP 5'UTR luciferase reporter, luminescence; zero percent = DMSO vehicle wells. activation, % at 2 µM. 1% of 190,000 active;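 active = activation above a set limit, based on mean plus 3 SD of controls, cut at about 140% in these data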
Mdm2 ligase inh – MDM2-luciferase reporter signal enhancers, primary screen, MDM2 E3 ligase inhibitor project, cell-based, luminescence, 1536-well. AID 1230, 2008. 0.11% of 210,000 active. E3 ubiquitin-protein ligase Mdm2 (Homo sapiens), Q00987. cell-based MDM2 ubiquitination luciferase reporter, 2 h; 0 = plate control, 100 = twice control, blank-subtracted. signal enhancement, % at 5 µM;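 active = signal enhancement of 30% or more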;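 note: luminescence tracks abundance of the self-degrading MDM2-luciferase fusion protein; higher signal means inhibition of MDM2 E3 ligase activity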
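Timing – 2 h compound exposure at 37 °C · Assay system – mammalian cells stably expressing self-ubiquitinating, self-degrading MDM2 E3–luciferase fusion · Amount – 2000 cells seeded into each well · Measure – % luminescence enhancement versus blank-corrected plate control mean · Measured by – SteadyLite luminescence, 15 min reagent step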
NF-kB neuron act – activators of NF-kB expression in neurons, primary screen, cell-based, HTS | human neuronal cells, NF-kB reporter expression; stronger effect = higher value | 1.6% of 190,000 active | fold change at 12.5 µM; in the data active = fold change above about 3.3
STAT1 activator – STAT1 signaling activators, primary screen, cell-based, HTS, luciferase reporter; NIH 3T3 STAT1-luciferase reporter, IFN-gamma, luminescence; 100% = IFN-gamma alone, no compound; activation (% of control), % at 5.5 µM; 2.6% of 200,000 active; AID 932, 2007;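 active = activation above the screen-wide mean activation plus 3 SD, cut at about 130% in these data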;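 note: raw ratio to IFN-gamma control signal so 100% means no change and 0% no light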
* hit, by the source's call; . = not tested or not shown.

SMILES	PERK inh	AHR act	APP 5'UTR act	Mdm2 ligase inh	NF-kB neuron act	STAT1 activator
Clc1ccccc1-c1nc(N/N=C/c2cccnc2)c2ccccc2n1	-1.4	66.7*	0.4	-9.7	0.44	92.4
O=C1/C(=C2\C(=O)N(Cc3ccc(F)cc3)c3ccccc32)SC(=S)N1CCS(=O)(=O)O	.	1.5	.	.	.	.
Cn1cc(Cl)c(C(=O)Nc2nccs2)n1	.	2.9	.	.	.	.
COc1cc(OC)cc(C(=O)Nc2nc3ccc(S(C)(=O)=O)cc3s2)c1	0.0	49.0*	37.2	-5.2	0.78	103.0
CC(C)(C)c1ccc(S(=O)(=O)/N=C2\C=C(NS(=O)(=O)c3ccccc3)C(=O)c3ccccc32)cc1	.	53.9*	.	.	.	.
COc1ccc(Cn2nnc3c(=O)[nH]c(C4CCN(S(=O)(=O)c5ccc(C)cc5)CC4)nc32)cc1	.	-1.4	.	.	.	.
COC(=O)CSc1nc(-c2ccccc2)nc2ccc(F)cc12	0.3	35.5	-16.1	-10.6	1.12	97.7
Cc1ccc(NC(=O)CSCC(=O)NNC(=O)c2ccoc2C)cc1	.	1.1	.	.	.	.
Cc1ccc(/C=N/N2CCOCC2)s1	0.4	6.4	12.4	5.0	1	120.8
O=C(O)c1ccc(N/N=C/c2ccc(-c3cccc(Cl)c3)o2)cc1	0.8	128.0*	.	-12.6	.	.
CC(O)[C@@H](NC(=O)C1CCC(CNC(=O)[C@H](Cc2ccccc2)NC(=O)OC(C)(C)C)CC1)C(=O)O (stereo partly drawn)	.	1.2	.	.	.	.
CC12CCC(=O)N1C(C(=O)Nc1ccccc1N1CCCCC1)CS2 (stereo not drawn)	.	2.0	.	.	.	.
CNc1ccc(Cl)nn1	0.1	1.2	-11.0	-12.6	.	106.8
O=C(CCNc1ccc(Cl)cc1)c1cccs1	0.5	-0.1	3.8	-15.4	2.06	130.4*
CCCN(C(=O)c1cccs1)c1c(N)n(Cc2ccccc2)c(=O)[nH]c1=O	.	1.3	.	.	.	.
COc1ccc(-c2nnnn2-c2ccc(F)cc2F)cc1	1.0	0.8	6.2	-14.1	3.89*	96.3
Cc1ccc2nc3sc(C(=O)Nc4ccc(N5CCOCC5)cc4)c(N)c3cc2c1	-0.1	.	5.5	-20.6	0.93	103.2
COc1cccc(C(=O)Nc2cccc3cccnc23)c1OC	.	33.5	.	.	.	.
CC1CCCN(C(=O)CCNS(=O)(=O)c2ccc3c(c2)oc(=O)n3C)C1 (stereo not drawn)	.	-2.6	.	.	.	.
O=C(O)c1ccccc1C(=O)NNc1cccc(Cl)n1	0.4	35.3	155.2*	-5.2	1.27	115.8
CCOC(=O)[C@H]1[C@H]2COc3ccc(OC)cc3[C@@H]2N2C(=O)c3cc(OC)ccc3NC(=O)[C@@]12C	.	-0.1	.	.	.	.
CC(=O)OCC(=O)NCC(=O)c1c[nH]c2ccccc12	0.7	9.7	6.8	.	1.19	94.4
CCc1ccc(N2C(=O)Cc3c2nc(N)c(C#N)c3N)cc1	0.3	52.1*	28.1	-10.2	2.82	98.9
O=C(NC(=O)c1ccccc1)NC1(C(F)(F)F)OCCO1	0.5	0.9	96.9	-27.4	4.25*	135.2*
O=C1Nc2ccc(Cl)cc2C(=O)C1(F)c1ccccc1 (stereo not drawn)	0.5	41.0	.	0.6	.	.
SMILES	PERK inh	AHR act	APP 5'UTR act	Mdm2 ligase inh	NF-kB neuron act	STAT1 activator
O=C(/C=C/Nc1ccccc1)c1ccc(Oc2ncccn2)cc1	-0.3	-4.9	21.5	-28.8	3.54*	155.6*
Cc1ccc(Sc2ncccc2C(N)=O)cc1	.	-1.6	.	.	.	.
O=C(/C=C/Nc1ccc(F)cc1)c1cccs1	0.4	23.3	160.3*	.	.	80.2
S=C(NCCCn1ccnc1)Nc1cccc(Cl)c1	0.1	49.1*	6.4	-17.8	1.01	101.1
COc1cc(Nc2nnc(C)s2)c(Cl)cc1Cl	0.4	71.2*	1.6	-12.8	1.32	102.1
O=C1COc2ccc(C(=O)c3ccccc3C(=O)NCc3ccco3)cc2N1	0.6	3.9	12.8	-13.3	1.44	100.8
Cc1ccc(NC(=O)C2C(=O)N(C)c3ccccc32)cc1 (stereo not drawn)	0.3	72.6*	-11.1	-7.7	1.24	108.7
O=c1[nH]nc(-c2ccccc2)cc1-c1ccccc1	.	1.2	.	.	.	.
NS(=O)(=O)c1c(Sc2ccccc2C(=O)O)ccc2ccccc12	.	20.7	.	.	.	.
COc1ccc(NC(=O)c2c(N)no[n+]2[O-])c(OC)c1	0.3	60.9*	-15.4	-12.1	1.41	107.4
COc1cc(C(=O)NCc2nnc(SCC(=O)NC3CCCCC3)o2)cc(OC)c1OC	.	-0.4	.	.	.	.
Cn1c(/C(C#N)=C(\O)c2ccc(Br)s2)nc2ccccc21	.	51.5*	.	.	.	.
CN(C(=O)c1ccccc1)c1nc2ccccc2s1	0.8	-2.5	215.2*	-50.7	4.07*	138.8*
COc1ccc(N(C(=O)c2snc(C(N)=O)c2N)C(C(=O)NC2CCCC2)c2cc(OC)ccc2OC)cc1 (stereo not drawn)	.	-2.2	.	.	.	.
O=C(/C=C/c1cccc(Cl)c1)NNC(=O)c1ccncc1	.	1.1	.	.	.	.
Cn1cc([N+](=O)[O-])c(C(=O)NCc2ccco2)n1	3.8*	4.0	9.4	14.5	1.16	105.8
NC(=O)Cn1nc2sc3ccccc3n2c(=O)c1=O	0.8	3.9	.	-6.2	.	.
O=C(CSc1nnnn1-c1ccccc1)Nc1nsc(-c2ccc(Cl)cc2)n1	0.2	5.9	-3.6	-8.7	0.56	98.6
COc1ccccc1C(=O)Nc1ccc(C)cc1C(=O)c1ccccc1	0.3	51.6*	5.0	-5.2	1	106.5
COc1ccc(C(=O)C(OC(=O)c2ccccc2)c2ccccc2)cc1 (stereo not drawn)	-0.9	-0.4	42.2	-2.5	1.51	132.6*
CCOc1ncccc1C(=O)Nc1cccc(-c2nc3cccnc3s2)c1	-0.5	50.1*	.	-8.7	.	.
Clc1cccc(OCc2nc(-c3ccncc3)no2)c1	2.2	9.9	-3.9	14.5	0.77	114.3
O=C(Nc1cnc2ccccc2c1)c1ccncc1	1.4	23.8	132.6	-16.7	3.48*	129.5*
O=[N+]([O-])c1cccc(-c2nc(-c3ccccc3)no2)c1	1.0	57.6*	117.8	-7.1	3.8*	137.7*
COc1c(O)cccc1[C@@H](O)C1CCN(CCc2ccc(F)cc2)CC1	.	-2.5	.	.	.	.
Cc1ccc2c(c1)N(CCC(=O)NCc1cccs1)C(=O)C(C)O2 (stereo not drawn)	-1.1	4.2	-4.2	-3.5	1.02	102.1
CCOC(=O)c1cnc2c(C(F)(F)F)cccc2c1NCCCN1CCOCC1	.	-0.6	.	.	.	.
CCc1ccc(OCC(=O)NC(=S)Nc2ccc(C(C)=O)cc2)c(Br)c1	1.2	75.9*	8.1	-6.6	0.96	103.3
Cc1ccccc1Nc1nc(N)c2ccccc2n1	-0.2	1.8	144.1*	-37.3	8.95*	107.5
Cc1cc(C)c2nc(NC(=O)c3ccco3)sc2c1	.	8.0	.	.	.	.

Assay outcomes: PubChem BioAssay, several laboratories
